We go through 25 molecules from ChEMBL document CHEMBL1130285, “5-HT1A-versus D2-receptor selectivity of flesinoxan and analogous N4-substituted N1-arylpiperazines” (J Med Chem, 1997).

Bounds are passed on as bounds.

Data set [1] deals with T1, D(2) dopamine receptor (Rattus norvegicus, UniProt P61169). Kind of data set: pKi value against rat Dopamine receptor D2.
Data set [2] has as its target T1, D(2) dopamine receptor. Kind of data set: In vitro displacement of [3H]spiperone from Dopamine receptor D2 binding site in rat striatum. Background: Displacement assays read how much labelled ligand stays bound in the presence of the test substance.
Data set [3] in a line: Partition coefficient (logP). Type of data set: physicochemical. Particulars: octanol/water. An outline of the steps: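 Retention factor k converted via calibration with 10 reference compounds (log Pow 2.1–5.7). Values below 2.1 extrapolated; interpolated values carry 95% confidence interval ±0.4.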
Data set [4] addresses T2, 5-hydroxytryptamine receptor 1A (Rattus norvegicus, UniProt P19327).
T2 sequence (P19327 whole entry): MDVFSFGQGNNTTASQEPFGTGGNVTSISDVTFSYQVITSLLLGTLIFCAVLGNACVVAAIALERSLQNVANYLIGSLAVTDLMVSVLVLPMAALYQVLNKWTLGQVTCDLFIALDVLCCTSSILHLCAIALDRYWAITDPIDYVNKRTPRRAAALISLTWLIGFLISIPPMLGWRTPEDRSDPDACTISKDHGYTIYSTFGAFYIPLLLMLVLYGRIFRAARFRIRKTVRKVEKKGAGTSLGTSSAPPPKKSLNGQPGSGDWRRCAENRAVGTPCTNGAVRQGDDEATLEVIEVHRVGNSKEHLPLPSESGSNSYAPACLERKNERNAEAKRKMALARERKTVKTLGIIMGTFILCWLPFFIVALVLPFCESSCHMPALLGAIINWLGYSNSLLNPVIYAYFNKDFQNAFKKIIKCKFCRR
As to the kind of experiment: Binding affinity was evaluated by determining in vitro displacement of [3H]8-OH-DPAT from the central 5-hydroxytryptamine 1A receptor recognition site in rat frontal cortex homogenate. Format: tissue-based.

Data set [5] has as its target T2, 5-hydroxytryptamine receptor 1A. As to the kind of experiment: pKi value against rat 5-hydroxytryptamine 1A receptor.
Data set [6] addresses T3, 5-hydroxytryptamine receptor 1A (Homo sapiens, UniProt P08908).
T3 sequence (P08908 whole entry): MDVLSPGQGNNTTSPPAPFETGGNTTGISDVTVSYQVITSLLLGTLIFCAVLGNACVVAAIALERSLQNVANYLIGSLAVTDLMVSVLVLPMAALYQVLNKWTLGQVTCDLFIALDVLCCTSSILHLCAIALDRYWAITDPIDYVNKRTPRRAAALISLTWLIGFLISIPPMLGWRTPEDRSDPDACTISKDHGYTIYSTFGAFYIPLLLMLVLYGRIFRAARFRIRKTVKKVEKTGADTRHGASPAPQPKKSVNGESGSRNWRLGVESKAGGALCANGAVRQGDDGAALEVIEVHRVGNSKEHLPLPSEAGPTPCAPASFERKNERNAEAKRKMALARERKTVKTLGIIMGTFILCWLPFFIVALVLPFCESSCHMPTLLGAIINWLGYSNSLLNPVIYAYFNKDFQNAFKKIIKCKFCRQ
Kind of data set: In vitro potency at human 5-hydroxytryptamine 1A receptor in inhibiting forskolin-stimulated accumulation of intracellular cAMP. Type of data set: functional, cell-based. An outline of the steps:
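CHO cells stably expressing human 5-HT1A receptor, grown in α-DMEM + 10% fetal calf serum, seeded 3 days before assay. Labelled with [3H]adenine (2 μCi/mL) for 2 h, rinsed with PBS/10 mM IBMX, then stimulated 10 min with forskolin (10^-7 M) plus compound at various concentrations, in quadruplicate. TCA extraction; [3H]cAMP separated on Dowex/alumina columns, scintillation counting. EC50 from three independent experiments.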

T1 sequence (P61169 whole entry): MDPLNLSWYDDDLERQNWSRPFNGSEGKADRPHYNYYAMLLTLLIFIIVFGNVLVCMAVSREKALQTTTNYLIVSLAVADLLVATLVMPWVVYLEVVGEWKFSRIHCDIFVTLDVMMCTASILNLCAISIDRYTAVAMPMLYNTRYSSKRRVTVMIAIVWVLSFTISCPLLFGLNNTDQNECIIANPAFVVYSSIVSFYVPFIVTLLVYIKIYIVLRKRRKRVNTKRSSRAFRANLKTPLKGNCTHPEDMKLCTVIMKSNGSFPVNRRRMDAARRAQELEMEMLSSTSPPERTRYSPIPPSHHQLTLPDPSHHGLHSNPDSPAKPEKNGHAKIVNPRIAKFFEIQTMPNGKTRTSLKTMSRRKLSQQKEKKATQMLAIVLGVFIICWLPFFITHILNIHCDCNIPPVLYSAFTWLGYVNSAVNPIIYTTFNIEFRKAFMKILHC

Take `COc1ccccc1N1CCN(CCNC(=O)c2ccco2)CC1`: the Ki (commonly a measure of affinity in units of concentration, obtained from inhibition or displacement) at D(2) dopamine receptor [1] was 79.4 nM; on D(2) dopamine receptor [2] it was 73 nM; in data set [4], 18 nM; in data set [5] it was 20 nM. Moreover, in data set [3], the logP (commonly a log measure of how a compound divides between an organic and an aqueous phase) came out at 1.6.
In data set [4], `O=C(NCCN1CCN(c2ccccc2)CC1)c1ccc(F)cc1` yielded a Ki of 4.9 nM. In other words, the single-digit nanomolar range.
Regarding `COc1ccccc1N1CCN(CCNC(C)=O)CC1`, the Ki on D(2) dopamine receptor [1] was 1000 nM; at D(2) dopamine receptor [2] it was 1100 nM; in data set [4], 800 nM; in data set [5] it was 794 nM. Moreover, the logP in data set [3] was 0.5.
The like results for `COc1ccccc1N1CCN(CC/C=C/c2ccc(F)cc2)CC1` were, in that order, 3.98 nM, 4.1 nM, 1.8 nM, 2 nM and 4.7.
The like results for `COc1ccccc1N1CCN(CCCCc2ccc(F)cc2)CC1` were, in that order, 3.16 nM, 3.3 nM, 1.1 nM, 1 nM and 4.8.
On the same counts, the results for `COc1ccccc1N1CCN(CCCOc2ccc(F)cc2)CC1` are 3.16 nM, 3.3 nM, 3.4 nM, 3.16 nM and 4.1.
At D(2) dopamine receptor [2], `OC[C@@H]1COc2c(cccc2N2CCNCC2)O1` registered an inhibitory constant (Ki) of more than 10000 nM.
For `COc1ccccc1N1CCN(CCNC(=O)c2ccccc2)CC1`, the Ki is 12.6 nM at D(2) dopamine receptor [1], 13 nM on D(2) dopamine receptor [2], 1.3 nM in data set [4] and 1.26 nM in data set [5]. The molecule also came in with a logP in data set [3] of 2.2.
The like results for `COc1ccccc1N1CCN(CCNC(=S)C2CCCCC2)CC1` were, in that order, 6.31 nM, 6.4 nM, 0.32 nM, 0.316 nM and 3.7.
The like results for `COc1ccccc1N1CCN(CCNC(=O)c2ccncn2)CC1` were, in that order, 251 nM, 250 nM, 15 nM, 15.8 nM and 1.5.
On the same counts, the results for `COc1ccccc1N1CCN(CCNC(=N)C2CCCCC2)CC1` are 126 nM, 130 nM, 4.5 nM, 5.01 nM and 3.4.
For `COc1ccccc1N1CCN(CCNC(=O)C2CCCCC2)CC1`, the Ki is 12.6 nM at D(2) dopamine receptor [1], 23 nM on D(2) dopamine receptor [2], 0.8 nM in data set [4] and 0.794 nM in data set [5]. Besides, in data set [3], the logP worked out at 2.8.
The like results for `COc1ccccc1N1CCN(CCNC(=O)c2cccnc2)CC1` were, in that order, 501 nM, 570 nM, 140 nM, 158 nM and 1.2.
On the same counts, the results for `COc1ccccc1N1CCN(CCNC(=O)c2ccc[nH]2)CC1` are 63.1 nM, 64 nM, 16 nM, 15.8 nM and 1.6.
With `O=C(NCCN1CCN(c2cccc3ccoc23)CC1)c1ccc(F)cc1`, the inhibition constant Ki on D(2) dopamine receptor [2] was found to be 5.3 nM.
Take `CC1CN(c2cccc3c2OCCO3)CC(C)N1CCNC(=O)c1ccc(F)cc1` (stereo not drawn): the response in data set [6] was half-maximal at 0.78 nM (EC50).
Consider `COc1ccccc1N1CCN(CCOCc2ccc(F)cc2)CC1`, for which the Ki on D(2) dopamine receptor [1] was 10 nM; at D(2) dopamine receptor [2], 10 nM; in data set [4] it was 22 nM; in data set [5], 20 nM. Besides, the logP in data set [3] came out at 3.6.
Consider `COc1ccccc1N1CCN(CCNC(=O)c2cccs2)CC1`, for which the Ki was 15.8 nM on D(2) dopamine receptor [1], 17 nM on D(2) dopamine receptor [2], 1.6 nM in data set [4] and 1.58 nM in data set [5]. The same molecule registered a logP in data set [3] of 2.
As for `COc1ccccc1N1CCN(CCNC(=O)c2ccc(F)cc2)CC1`, in data set [3], the logP was determined as 2.5. Besides, the Ki in data set [4] and in data set [5] was 1 nM in each case.
Take `c1cc(N2CCNCC2)c2occc2c1`: at D(2) dopamine receptor [2], affinity was put at a Ki of 780 nM.
As for `O=C(NCCN1CCN(c2cccc3c2OCCO3)CC1)c1ccc(F)cc1`, affinity on D(2) dopamine receptor [2] was put at a Ki of 14 nM. Besides, the EC50 – broadly, the concentration at which the effect is half-maximal – in data set [6] was 0.9 nM.
Turning to `O=C(NCCN1CCN(c2cccc3c2OCC(CO)O3)CC1)c1ccc(F)cc1` (single isomer, unassigned) [FLESINOXAN], the values for the Ki (on D(2) dopamine receptor [2]; in data set [4]) were 140 nM and 1.7 nM, respectively.
Turning to `COc1ccccc1N1CCN(CCCC(O)c2ccc(F)cc2)CC1` (stereo not drawn) [ANISOPIROL], the Ki on D(2) dopamine receptor [1] is 3.16 nM; at D(2) dopamine receptor [2], 3.4 nM; in data set [4] it was 2.5 nM; in data set [5] it was 2.51 nM. In data set [3], this molecule came in with a lipophilicity (logP) of 3.4.
On the same counts, the results for `COc1ccccc1N1CCN(CCCC(=O)c2ccc(F)cc2)CC1` [FLUANISONE] are 2.51 nM, 3.1 nM, 1 nM, 1 nM and 3.6.
Regarding `c1ccc(N2CCNCC2)cc1` [PHENYLPIPERAZINE], the Ki at D(2) dopamine receptor [2] was 6800 nM.
